# E-selectin induc: induces E-selectin expression in human endothelial cells | HUVEC E-selectin immunofluorescence imaging; normalized: neutral wells 0, TNF-alpha wells 100 | activation, % at 7.58 µM | 260,000 tested, 0.37% active | P16581 | AID 686992;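 active = mean E-selectin-positive cell signal at least 10% of the positive control, reached in at least 60% of replicates, without over 20% cell loss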
# Target sequence (P16581 whole entry, looked up): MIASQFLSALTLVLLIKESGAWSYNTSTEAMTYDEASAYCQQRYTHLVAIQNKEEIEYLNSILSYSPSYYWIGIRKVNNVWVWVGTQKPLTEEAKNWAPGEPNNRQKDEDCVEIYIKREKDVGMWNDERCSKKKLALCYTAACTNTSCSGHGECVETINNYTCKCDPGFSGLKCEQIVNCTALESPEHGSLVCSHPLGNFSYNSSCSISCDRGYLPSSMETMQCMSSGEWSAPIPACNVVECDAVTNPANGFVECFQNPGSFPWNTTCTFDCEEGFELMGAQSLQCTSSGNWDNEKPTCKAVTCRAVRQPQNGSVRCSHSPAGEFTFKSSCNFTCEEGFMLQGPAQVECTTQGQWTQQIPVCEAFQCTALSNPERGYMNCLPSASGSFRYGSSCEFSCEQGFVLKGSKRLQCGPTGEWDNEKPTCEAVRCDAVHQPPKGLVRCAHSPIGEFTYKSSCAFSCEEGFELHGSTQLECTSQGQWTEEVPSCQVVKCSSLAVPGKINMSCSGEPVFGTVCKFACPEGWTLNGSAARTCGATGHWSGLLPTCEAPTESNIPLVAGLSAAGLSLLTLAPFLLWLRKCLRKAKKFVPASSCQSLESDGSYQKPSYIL
#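 Test system – human umbilical vein endothelial cells (HUVEC), E-selectin induction · Input – 3,000 HUVEC seeded per well · Buffer or medium – EGM-2, gelatin · Compound dosing – single-point compound dose · Detection – immunofluorescence imaging · Measure – percent E-selectin-positive cells · Controls – TNF-alpha high, DMSO low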
# S100A4 inh HTS: inhibitors of human S100A4 binding to myosin IIA peptide; P26447; S100A4/TAMRA-MyoIIA peptide fluorescence polarization; inhibition, % at 10.7 µM; 360,000 tested, 0.14% active;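 active = mean inhibition of at least 70% across replicates, with every replicate also reaching that level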
#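 incubation = readout 5 min after mixing, signal stable up to 60 min | system = S100A4 monomer protein | buffer or medium = HEPES pH 7.2 with CaCl2, KCl, NaCl, DTT, Triton | benchmarks = neutral control DMSO, positive control TFP | also added = fluorescent myosin IIA peptide, 5 nM | compound dosing = one concentration per compound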
# DENV2 CPE rescue: protects cells from dengue virus 2 cytopathic effect; CPE inhibition, % at 9.99 µM; DENV2-infected cells, cytopathic effect rescue, plate reader; 350,000 tested, 1.7% active; AID 651640; in the data active = CPE inhibition above about 20%, passing the limit was not always enough; tested in BHK-21 cells;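 also: 0% = median of neutral control wells and 100% = median of positive control wells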
# Xi reactivation: reactivates the inactive X chromosome in mouse fibroblasts; activation, % at 7.58 µM; 360,000 tested, 0.055% active; XiGFP mouse fibroblasts, % GFP-positive cells imaging, 3 d; cells co-treated with 5-aza-dC sensitizer; scaled so ellipticine positive control = 100%;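 active = mean normalized replicate activation at least 10% and every replicate at or above 10%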;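 also: 0% = median of on-plate neutral control wells and 100% = ellipticine 6 µM median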
#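 Assay system: SV40-immortalized XiGFP fibroblast cells, line 68-5-11; buffer or medium: DMEM plus 5-aza-dC sensitizer; compound: one concentration, pinned; timing: compounds 3 days, fix/stain 15 min at room temperature; benchmarks: positive control ellipticine, 6 µM final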
# * hit, by the source's call; x = no result shown; ! = not confirmed by another sample. In the library only some 2% were active in any assay of this set; here they are far more common.
SMILES,E-selectin induc,S100A4 inh HTS,DENV2 CPE rescue,Xi reactivation
COc1ccc(N2CCN(C(CNS(=O)(=O)c3ccc4c(c3)OCCO4)c3ccco3)CC2)cc1 (stereo not drawn),0,x,x,0
COc1ccc(CCNC(=O)Cn2nnc(-c3cccc(OC)c3OC)n2)cc1OC,x,3,x,x
CCCCN(C(=O)CSc1nnc(-c2ccccc2)o1)c1c(N)n(CCC)c(=O)[nH]c1=O,x,-1,79*,0
CCC(=O)N1CCCCN2[C@H](C1)[C@H](c1ccc(C#Cc3cccnc3)cc1)[C@@H]2CO,0,-3,28*,0
CCCN1[C@@H]2Cn3c(ccc(-c4cccc(F)c4)c3=O)[C@H]1[C@@H](C(=O)NCC1CC1)[C@@H]2CO,-2,-19,-2,0
COc1ccc(NC(=O)Nc2ccc3c(c2)CC(=O)N([C@H](C)CO)C[C@H](C)[C@@H](CN(C)S(=O)(=O)c2ccc(F)cc2)O3)cc1,0,-7,-3,15*
CC1=CC(=O)C(Sc2ccc(C)cc2)=CC1=O,x,6,95*,6
CCCC#Cc1cnc2c(c1)C(=O)N([C@H](C)CO)C[C@H](C)[C@@H](CN(C)C(=O)C1CCC1)O2,0,-5,5,0
C[C@@H]1CN([C@H](C)CO)C(=O)c2cc(C#Cc3ccc(F)cc3)cnc2O[C@@H]1CN(C)C,x,1,81*,1
O=C(c1ccccn1)N1CC[C@@H]2[C@@H](CO)Nc3ccc(-c4ccccc4F)cc3[C@@H]21,1,-5,21*,0
CC(=O)N[C@H]1CC[C@H](CCNC(=O)C2CCCC2)O[C@H]1CO,0,5,-2,-1
Cc1ccc(N/C(N)=N/c2nc(CSc3nnc(N)s3)cc(=O)[nH]2)cc1,5,-6,-2,0
CN(C)C(=O)c1cccc(-c2ccccc2[C@H]2[C@@H](C#N)N(C(=O)C3CC3)[C@H]2CO)c1,0,10,43*,0
CCC(Sc1nc2ncccc2[nH]1)C(=O)NC1CCC(C)CC1 (stereo not drawn),1,0,0,0
CON(C)C(=O)/C=C/CCCCNC(=O)OC(C)(C)C,0,-2,37*,0
COc1ccc(CN(C)C[C@@H]2OCCCC[C@H](C)Oc3ccc(NS(C)(=O)=O)cc3C(=O)N([C@@H](C)CO)C[C@@H]2C)cc1,1,2,-1,0
CC1(C#N)c2ccccc2C(Br)=CN1C(=O)c1ccccc1 (stereo not drawn),0,-5,31*,0
O=C(Nc1ccc2c(c1)[C@@H]1C[C@@H](CC(=O)N3CCOCC3)O[C@@H](CO)[C@@H]1O2)NC1CCCCC1,0,18,23*,0
C[C@@H]1CN([C@H](C)CO)C(=O)c2cc(NC(=O)Nc3ccc(C(F)(F)F)cc3)ccc2O[C@@H]1CN(C)C(=O)Nc1ccc(C(F)(F)F)cc1,0,106*,-5,0
O=C(CSc1ncccc1C(=O)O)c1ccccc1F,x,1,6,0
COCCNC(=O)[C@H]1[C@H](CO)[C@H]2Cn3c(cccc3=O)[C@@H]1N2Cc1cc(F)ccc1F,0,2,40*,1
COc1ccc(S(=O)(=O)N(C)C[C@H]2Oc3ccc(NC(=O)CCCN(C)C)cc3CC(=O)N([C@@H](C)CO)C[C@H]2C)cc1,0,1,x,0
O=C1CC[C@@H]2CC3(C[C@@H]4CCN1[C@H]24)Nc1ccccc1NC3=NC1CCCCC1 (stereo partly drawn),1,-4,-15,0
CCC(N=c1cc(-c2ccc(OC)cc2)oc2ccc(C)cc12)C(=O)O (stereo not drawn),x,x,x,0
C[C@H]1CN([C@@H](C)CO)C(=O)Cc2cc(NC(=O)CCCCCC(=O)Nc3ccccc3N)ccc2O[C@H]1CN(C)Cc1ccc(Cl)c(Cl)c1,75*,-5,-8,0
C[C@H](CO)N1C[C@H](C)[C@@H](CN(C)Cc2ccc(Oc3ccccc3)cc2)Oc2cc(Br)ccc2S1(=O)=O,1,0,25*!,0
COCCn1c(SCc2nc3scc(-c4ccc(Cl)cc4)c3c(=O)[nH]2)nnc1-c1cccc(C)c1,x,x,x,0
Cc1noc(C)c1NC(=O)Nc1cccc2c1O[C@@H](CN(C)Cc1ccc(C(=O)O)cc1)[C@H](C)CN([C@@H](C)CO)C2=O,x,-39,8,-1
O=C(O)C[C@H]1C[C@H]2c3cc(NC(=O)NC4CCCC4)ccc3O[C@H]2[C@H](CO)O1,0,23,36*,0

# Screening data from PubChem BioAssay.
